Measured values pooled from the literature.
Protocols differ between the studies behind these lines.
Target: Cyclin-dependent kinase 14 (CDK14, Homo sapiens, UniProt O94921)

`Nc1ncc2c(n1)-c1c([nH]c3ccc(C#CC4CC4)cc13)CCCC2` gave a remaining binding of 88% (binding; competition with immobilised ligand; 1 µM).
For `F[C@@H]1CCN(c2nccc(-c3cnn4ncccc34)n2)C1`, the remaining binding was 100% (binding; 1 µM).
The remaining binding of `Cc1cc(C)c(-n2ccn3nc(-c4cccnc4)cc23)cc1NC(=O)c1cc(C#N)cc(S(F)(F)(F)(F)F)c1` is reported as 100% (cell-free assay; competition with immobilised ligand; 0.1 µM).
`O=C(NCCCN1CCOCC1)c1ccc(Nc2nccc(-c3cc4ccccc4s3)n2)cc1` has a remaining binding of 100% (binding; competition with immobilised ligand; 1 µM).
With `COc1ncc2cc3ccccc3nc2c1C#N` the remaining binding was 99% (cell-free assay; competition with immobilised ligand; 5 µM).
With `CN(C)c1nccc(-c2cnc3ncccn23)n1` the remaining binding was 100% (binding; 1 µM).
The remaining binding of `CS(=O)(=O)c1cc(C2(NC(=O)c3cncc4c3cnn4-c3ccc(F)cc3)CC2)ccn1` is reported as 100% (cell-free assay; competition with immobilised ligand; 1 µM).
`COc1ccnn2ncc(-c3ccnc(N(C)C)n3)c12` has a remaining binding of 100% (binding; 1 µM).
`COc1cnc(Nc2cccc(S(N)(=O)=O)c2)nc1N1CCN(c2ccccc2)C(=O)C1` has a remaining binding of 100% (binding; competition with immobilised ligand; 1 µM).
`CN(C(=O)c1ccccc1)c1cc(N(C)c2ccc3c(c2)CCc2ccc(C(=O)NCCN4CCOCC4)cc2C3=O)ccc1F` has a remaining binding of 100% (cell-free assay; competition with immobilised ligand; 1 µM).
`CNC(=O)[C@@H]1CC[C@@H](n2c(-c3ccc4cnccc4c3)nc3ccc(C(=O)NCc4cccc(C(N)=O)c4)cc32)C1` has a remaining binding of 100% (binding; competition with immobilised ligand; 1 µM).
`O=C(Nc1cnc(Oc2ccc(F)cc2)nc1)N1CCc2ncccc2[C@@H]1c1ccc(F)cc1` has a remaining binding of 100% (cell-free assay; competition with immobilised ligand; 1 µM).
For `C[C@@H]1CCN(c2nccc(-c3cnn4ncccc34)n2)C1`, the remaining binding was 100% (binding; 1 µM).
The remaining binding of `CCOC(=O)c1cc2cc(-c3cc(C(=O)NCc4ccc(C(=O)O)cc4)nn3C)ccc2[nH]1` is reported as 100% (cell-free assay; competition with immobilised ligand; 0.1 µM).
With `CCN1CCN(Cc2ccc(C(=O)Nc3ccc(C)c(Oc4ccc5c(c4)CC(=O)N5)c3)cc2C(F)(F)F)CC1` the remaining binding was 100% (binding; competition with immobilised ligand; 1 µM).
`N[C@@H]1CCN(c2nccc(-c3cnn4ncccc34)n2)C1` gave a remaining binding of 100% (binding; 1 µM).
For `O=C(c1ccc(Nc2ncc(Cl)c(-c3cc4ccccc4s3)n2)cc1)N1CCC(N2CCCC2)CC1`, the remaining binding was 78% (binding; competition with immobilised ligand; 1 µM).
`O=C(NCC1CCOCC1)c1n[nH]cc1NC(=O)c1c(F)cccc1F` has a remaining binding of 79% (binding; competition with immobilised ligand; 1 µM).
